The text below walks through data of ChEMBL document CHEMBL3044632, “Synthesis, crystal structure, and biological activity of 4-methyl-1,2,3-thiadiazole-containing 1,2,4-triazolo[3,4-b][1,3,4]thiadiazoles” (J Agric Food Chem, 2010).

The subject of one series is Alternaria solani. Put plainly: Fungicide activity against Alternaria solani assessed as growth inhibition at 50 ug/mL at 24 to 26 degC measured after 2 days. It is filed as functional. Particulars: 48 h, read-out: GI.
Another series relates to Phytophthora infestans. Kind of series: Fungicide activity against Phytophthora infestans assessed as growth inhibition at 50 ug/mL at 24 to 26 degC measured after 2 days. It is filed as functional. Particulars: 48 h, read-out: GI.
Another series relates to Botrytis cinerea. Put plainly: Fungicide activity against Botryotinia fuckeliana assessed as growth inhibition at 50 ug/mL at 24 to 26 degC measured after 2 days. It is filed as functional. Particulars: 48 h, read-out: GI.
A further series relates to Thanatephorus cucumeris. Kind of series: Fungicide activity against Thanatephorus cucumeris assessed as growth inhibition at 50 ug/mL at 24 to 26 degC measured after 2 days. It is filed as functional. Particulars: 48 h, read-out: GI.
For series [1], the system named is Tobacco mosaic virus. Put plainly: Antiviral activity against Tobacco mosaic virus (TMV) infected leaves assessed as viral inhibition at 50 ug/mL at 25 degC for 72 hr. It is filed as functional. A digest of the protocol:
(§1)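 Systemic acquired resistance induction was assayed in a tobacco–TMV system. The antivirus inhibition ratio was calculated from the average number of viral lesions on inoculated leaves, relative to the corresponding control.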

In another series the test system is Fusarium oxysporum. Put plainly: Fungicide activity against Fusarium oxysporum assessed as growth inhibition at 50 ug/mL at 24 to 26 degC measured after 2 days. It is filed as functional. Particulars: 48 h, read-out: GI.
The test system of series [2] is Botryosphaeria berengeriana. Put plainly: Fungicide activity against Botryosphaeria berengeriana assessed as growth inhibition at 50 ug/mL at 24 to 26 degC measured after 2 days. It is filed as functional. The note with it: 48 h, read-out: GI.
For the next series, the system named is Nicotiana tabacum. Kind of series: Phytotoxicity against Nicotiana tabacum (tobacco) plant at 50 to 500 ug/mL. The note with it: in vivo. It is filed as organism-based.
The test system of a further series is Mycosphaerella arachidis. Put plainly: Fungicide activity against Mycosphaerella arachidis assessed as growth inhibition at 50 ug/mL at 24 to 26 degC measured after 2 days. It is filed as functional. Particulars: 48 h, read-out: GI.
In a further series the test system is Colletotrichum lagenaria. Put plainly: Fungicide activity against Colletotrichum lagenaria assessed as growth inhibition at 50 ug/mL at 24 to 26 degC measured after 2 days. It is filed as functional. The note with it: 48 h, read-out: GI.
For the next series, the system named is Fusarium graminearum. Put plainly: Fungicide activity against Fusarium graminearum assessed as growth inhibition at 50 ug/mL at 24 to 26 degC measured after 2 days. It is filed as functional. The note with it: 48 h, read-out: GI.
For the next series, the system named is Cercospora beticola. Kind of series: Fungicide activity against Cercospora beticola assessed as growth inhibition at 50 ug/mL at 24 to 26 degC measured after 2 days. It is filed as functional. The note with it: 48 h, read-out: GI.
Series [3] has as its system Tobacco mosaic virus. Kind of series: Antiviral activity against Tobacco mosaic virus (TMV) infected leaves assessed as viral inhibition at 500 ug/mL at 25 degC for 72 hr. It is filed as functional. In short, it runs like this:
as §1

The test system of series [4] is Tobacco mosaic virus. Put plainly: Antiviral activity against Tobacco mosaic virus (TMV) infected leaves assessed as viral inhibition at 100 ug/mL at 25 degC for 72 hr. It is filed as functional. In short, it runs like this:
as §1

In the next series the test system is Puccinia triticina. Put plainly: Fungicide activity against Puccinia triticina assessed as growth inhibition at 50 ug/mL at 24 to 26 degC measured after 2 days. It is filed as functional. Particulars: 48 h, read-out: GI.

With `Cc1nnsc1C1=NNC2SC(CCl)=NN12` (stereo not drawn), the inhibition of growth at 50 µg/mL in the series with Alternaria solani came out at 23.8%; in the series with Phytophthora infestans, 11.4%; in the series on Botrytis cinerea it was 65.2%; in the series with Thanatephorus cucumeris, 38.4%; in the series on Fusarium oxysporum, 25%; in series [2], 33.3%. In addition, the inhibition of growth at 50 µg/mL in the series with Mycosphaerella arachidis was determined as 34.8%; in the series with Colletotrichum lagenaria, 4.3%; in the series on Fusarium graminearum it was 33.3%; with Cercospora beticola, 21.4%. The inhibition at 50 µg/mL in the series on Tobacco mosaic virus [1] was 29.2%. Besides, in the series with Nicotiana tabacum, the Activity result is given as “Toxic”.

Consider `Cc1nnsc1C1=NNC2SC(c3ccc(F)cc3)=NN12` (stereo not drawn), for which the inhibition of growth at 50 µg/mL with Alternaria solani is 26.3%; in the series with Phytophthora infestans, 15.6%; in the series with Botrytis cinerea, 53.3%; in the series with Thanatephorus cucumeris it was 11.3%; in the series on Fusarium oxysporum, 9.3%; in series [2], 18.6%. For the same compound, the inhibition of growth at 50 µg/mL with Mycosphaerella arachidis came out at 33.1%; in the series on Colletotrichum lagenaria it was 10.3%; in the series on Fusarium graminearum it was 14.3%; with Cercospora beticola it was 7.1%. For the same compound, the inhibition at 50 µg/mL with Tobacco mosaic virus [1] worked out at 0%. For the same compound, the Activity result with Nicotiana tabacum is listed as “Toxic”.

As to `CCCC1=NN2C(c3snnc3C)=NNC2S1` (stereo not drawn), the inhibition of growth at 50 µg/mL was 34.4% with Alternaria solani; 75.8% with Phytophthora infestans; 84.9% in the series with Botrytis cinerea; 77.8% in the series with Thanatephorus cucumeris; 93% in the series with Fusarium oxysporum; 40.5% in series [2]. For the same compound, the inhibition of growth at 50 µg/mL was 62.1% in the series on Mycosphaerella arachidis, 50% in the series on Colletotrichum lagenaria, 75% in the series with Fusarium graminearum and 33.3% with Cercospora beticola. Moreover, the inhibition at 50 µg/mL in the series with Tobacco mosaic virus [1] turned out to be 0%. Besides, the Activity result in the series with Nicotiana tabacum is on record as “Toxic”.

`Cc1nnsc1C1=NNC2SC(c3c(Cl)cccc3Cl)=NN12` (stereo not drawn): the inhibition of growth at 50 µg/mL with Alternaria solani worked out at 23.7%; in the series on Phytophthora infestans it was 20%; with Botrytis cinerea, 64.4%; with Thanatephorus cucumeris it was 42.3%; in the series on Fusarium oxysporum, 13.9%; in series [2], 37.2%. For the same compound, the inhibition of growth at 50 µg/mL in the series on Mycosphaerella arachidis was determined as 23.1%; in the series with Colletotrichum lagenaria it was 20.7%; in the series on Fusarium graminearum it was 14.3%; in the series on Cercospora beticola, 28.6%. Moreover, the inhibition at 50 µg/mL in the series on Tobacco mosaic virus [1] worked out at 12.5%. In addition, in the series with Nicotiana tabacum, the Activity result is on record as “Toxic”.

Take `Cc1nnsc1C1=NNC2SC(c3ccccc3F)=NN12` (stereo not drawn): the inhibition of growth at 50 µg/mL was 40% with Alternaria solani; 20% in the series on Phytophthora infestans; 58.8% in the series on Thanatephorus cucumeris; 19.4% with Fusarium oxysporum; 24.2% in series [2]; 18.2% in the series on Mycosphaerella arachidis. Also, the inhibition of growth at 50 µg/mL in the series with Colletotrichum lagenaria was 11.8%; with Cercospora beticola, 23.8%; in the series with Puccinia triticina it was 21.1%. The inhibition at 500 µg/mL in the series on Tobacco mosaic virus [3] amounted to 53.6%. Moreover, the inhibition at 100 µg/mL in the series on Tobacco mosaic virus [4] came out at 9.5%. In addition, the Activity entry in the series with Nicotiana tabacum is “Toxic”.

As to `Cc1nnsc1C1=NNC2SC(c3ccco3)=NN12` (stereo not drawn), the inhibition of growth at 50 µg/mL in the series with Alternaria solani stood at 43.3%; in the series on Phytophthora infestans it was 14.7%; with Thanatephorus cucumeris, 45.1%; in the series on Fusarium oxysporum, 22.2%; in [2], 29%; in the series with Mycosphaerella arachidis, 36.4%. The inhibition of growth at 50 µg/mL in the series with Colletotrichum lagenaria is 0%; in the series on Cercospora beticola, 42.9%; in the series with Puccinia triticina, 21%. In the series with Tobacco mosaic virus [3], the inhibition at 500 µg/mL was determined as 23.5%. For the same compound, in the series with Tobacco mosaic virus [4], the inhibition at 100 µg/mL stood at 20%. Moreover, the Activity result with Nicotiana tabacum is on record as “Toxic”.

Turning to `Cc1nnsc1C1=NNC2SC(COc3ccc(Cl)cc3Cl)=NN12` (stereo not drawn), the inhibition of growth at 50 µg/mL in the series on Alternaria solani is 31.3%; in the series on Phytophthora infestans, 12.1%; in the series on Thanatephorus cucumeris it was 33.3%; in the series with Fusarium oxysporum it was 3%; in series [2], 23.8%; in the series with Mycosphaerella arachidis, 31%. Besides, the inhibition of growth at 50 µg/mL in the series on Colletotrichum lagenaria amounted to 19.2%; in the series with Fusarium graminearum, 12.5%; with Cercospora beticola it was 20%. The inhibition at 50 µg/mL in the series with Tobacco mosaic virus [1] worked out at 0%. Further, the Activity result in the series on Nicotiana tabacum is given as “Toxic”.
